According to ChEMBL document CHEMBL1155222, “Synthesis and anticancer activity of N-bis(trifluoromethyl)alkyl-N'-thiazolyl and N-bis(trifluoromethyl)alkyl-N'-benzothiazolyl ureas” (2009):

Experiments:
Assay type in all cases: functional
HOP-62 = assay: Anticancer activity against human HOP62 cells after 48 hrs by sulforhodamine B assay; conditions: HOP-62, 48 h
Method in brief: (§1)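 NCI 60-cell-line screen. Cells grown in RPMI 1640 with 5% FBS and 2 mM L-glutamine, plated at 5000–40,000 cells/well, and preincubated 24 h at 37 °C under 5% CO2. Compounds were taken from DMSO stocks and tested at five final concentrations, 10^-4 to 10^-8 M, for 48 h. Cells were TCA-fixed, stained with 0.4% SRB, and read at 515 nm. GI50, TGI and LC50 were derived as log molar values.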

MCF7 = assay: Anticancer activity against human MCF7 cells after 48 hrs by sulforhodamine B assay; conditions: MCF7, 48 h; method in brief: as §1
U-251 = assay: Anticancer activity against human U251 cells after 48 hrs by sulforhodamine B assay; conditions: U-251, 48 h
Method in brief: (§2)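 NCI 60-cell-line panel; cells grown in RPMI 1640 with 5% FBS and 2 mM L-glutamine, plated at 5000–40,000 cells/well and preincubated 24 h at 37 °C, 5% CO2. Compounds came from DMSO stocks diluted in medium with gentamicin and were tested at five final concentrations, 10^-4 to 10^-8 M, for 48 h. Cells were fixed with TCA, stained with SRB and read at 515 nm. GI50, TGI and LC50 were derived as log molar values.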

KM12 = assay: Anticancer activity against human KM12 cells after 48 hrs by sulforhodamine B assay; conditions: KM12, 48 h; method in brief: as §1
PC-3 = assay: Anticancer activity against human PC3 cells after 48 hrs by sulforhodamine B assay; conditions: PC-3, 48 h; method in brief: as §1
A498 = assay: Anticancer activity against human A498 cells after 48 hrs by sulforhodamine B assay; conditions: A498, 48 h; method in brief: as §1
NCI/ADR-RES = assay: Anticancer activity against human NCI/ADR-RES cells after 48 hrs by sulforhodamine B assay; method in brief: as §1
SF-268 = assay: Anticancer activity against human SF268 cells after 48 hrs by sulforhodamine B assay; conditions: SF-268, 48 h; method in brief: as §1
SF-539 = assay: Anticancer activity against human SF539 cells after 48 hrs by sulforhodamine B assay; conditions: SF-539, 48 h; method in brief: as §1
HCT-116 = assay: Anticancer activity against human HCT116 cells after 48 hrs by sulforhodamine B assay; conditions: HCT-116, 48 h; method in brief: as §1
SK-OV-3 = assay: Anticancer activity against human SKOV3 cells after 48 hrs by sulforhodamine B assay; conditions: SK-OV-3, 48 h; method in brief: as §1
OVCAR-8 = assay: Anticancer activity against human OVCAR8 cells after 48 hrs by sulforhodamine B assay; conditions: OVCAR-8, 48 h; method in brief: as §1
786-0 = assay: Anticancer activity against human 786-0 cells after 48 hrs by sulforhodamine B assay; conditions: 786-0, 48 h; method in brief: as §1
BT-549 = assay: Anticancer activity against human BT549 cells after 48 hrs by sulforhodamine B assay; conditions: BT-549, 48 h; method in brief: as §1
MOLT-4 = assay: Anticancer activity against human MOLT4 cells after 48 hrs by sulforhodamine B assay; conditions: MOLT-4, 48 h; method in brief: as §1
COLO 205 = assay: Anticancer activity against human COLO205 cells after 48 hrs by sulforhodamine B assay; conditions: COLO 205, 48 h; method in brief: as §1
T47D = assay: Anticancer activity against human T47D cells after 48 hrs by sulforhodamine B assay; method in brief: as §2
SF-295 = assay: Anticancer activity against human SF295 cells after 48 hrs by sulforhodamine B assay; conditions: SF-295, 48 h; method in brief: as §1
SR = assay: Anticancer activity against human SR cells after 48 hrs by sulforhodamine B assay; method in brief: as §2
ACHN = assay: Anticancer activity against human ACHN cells after 48 hrs by sulforhodamine B assay; method in brief: as §1
HOP-92 = assay: Anticancer activity against human HOP92 cells after 48 hrs by sulforhodamine B assay; conditions: HOP-92, 48 h; method in brief: as §1
EKVX = assay: Anticancer activity against human EKVX cells after 48 hrs by sulforhodamine B assay; method in brief: as §1
SK-MEL-2 = assay: Anticancer activity against human SK-MEL-2 cells after 48 hrs by sulforhodamine B assay; conditions: SK-MEL-2, 48 h; method in brief: as §1
HCT-15 = assay: Anticancer activity against human HCT15 cells after 48 hrs by sulforhodamine B assay; conditions: HCT-15, 48 h; method in brief: as §1
M14 = assay: Anticancer activity against human M14 cells after 48 hrs by sulforhodamine B assay; conditions: M14, 48 h; method in brief: as §1
TK-10 = assay: Anticancer activity against human TK10 cells after 48 hrs by sulforhodamine B assay; conditions: TK-10, 48 h; method in brief: as §2
CAKI-1 = assay: Anticancer activity against human Caki1 cells after 48 hrs by sulforhodamine B assay; conditions: CAKI-1, 48 h; method in brief: as §1
OVCAR-4 = assay: Anticancer activity against human OVCAR4 cells after 48 hrs by sulforhodamine B assay; conditions: OVCAR-4, 48 h; method in brief: as §1
SN12C = assay: Anticancer activity against human SN12C cells after 48 hrs by sulforhodamine B assay; method in brief: as §2
UACC-257 = assay: Anticancer activity against human UACC257 cells after 48 hrs by sulforhodamine B assay; conditions: UACC-257, 48 h; method in brief: as §2
IGROV-1 = assay: Anticancer activity against human IGROV1 cells after 48 hrs by sulforhodamine B assay; conditions: IGROV-1, 48 h; method in brief: as §1
UACC-62 = assay: Anticancer activity against human UACC62 cells after 48 hrs by sulforhodamine B assay; conditions: UACC-62, 48 h; method in brief: as §2
NCI-H322M = assay: Anticancer activity against human NCI-H322M cells after 48 hrs by sulforhodamine B assay; method in brief: as §1
Malme-3M = assay: Anticancer activity against human MALME-3M cells after 48 hrs by sulforhodamine B assay; method in brief: as §1
SK-MEL-5 = assay: Anticancer activity against human SK-MEL-5 cells after 48 hrs by sulforhodamine B assay; conditions: SK-MEL-5, 48 h; method in brief: as §1
SK-MEL-28 = assay: Anticancer activity against human SK-MEL-28 cells after 48 hrs by sulforhodamine B assay; conditions: SK-MEL-28, 48 h; method in brief: as §1
OVCAR-3 = assay: Anticancer activity against human OVCAR-3 cells after 48 hrs by sulforhodamine B assay; conditions: OVCAR-3, 48 h; method in brief: as §1
NCI-H226 = assay: Anticancer activity against human NCI-H226 cells after 48 hrs by sulforhodamine B assay; conditions: NCI-H226, 48 h; method in brief: as §1
SW-620 = assay: Anticancer activity against human SW620 cells after 48 hrs by sulforhodamine B assay; conditions: SW-620, 48 h; method in brief: as §2
[1] = Anticancer activity against human Hs 578T cells after 48 hrs by sulforhodamine B assay; method in brief: as §1
UO-31 = assay: Anticancer activity against human UO31 cells after 48 hrs by sulforhodamine B assay; conditions: UO-31, 48 h; method in brief: as §2
DU-145 = assay: Anticancer activity against human DU145 cells after 48 hrs by sulforhodamine B assay; conditions: DU-145, 48 h; method in brief: as §1
HT-29 = assay: Anticancer activity against human HT-29 cells after 48 hrs by sulforhodamine B assay; conditions: HT-29, 48 h; method in brief: as §1
NCI-H460 = assay: Anticancer activity against human NCI-H460 cells after 48 hrs by sulforhodamine B assay; conditions: NCI-H460, 48 h; method in brief: as §1
MDA-MB-435 = assay: Anticancer activity against human MDA-MB-435 cells after 48 hrs by sulforhodamine B assay; conditions: MDA-MB-435, 48 h; method in brief: as §1

## CNC(=O)Nc1ccccc1
HOP-62
  GI50: 100 µM
MCF7
  GI50: 100 µM
U-251
  GI50: 100 µM
KM12
  GI50: 100 µM
PC-3
  GI50: 100 µM
A498
  GI50: 100 µM
NCI/ADR-RES
  GI50: 100 µM
SF-268
  GI50: 100 µM
SF-539
  GI50: 100 µM
HCT-116
  GI50: 100 µM
SK-OV-3
  GI50: 100 µM
OVCAR-8
  GI50: 100 µM
786-0
  GI50: 100 µM
BT-549
  GI50: 100 µM
MOLT-4
  GI50: 100 µM
COLO 205
  GI50: 100 µM
T47D
  GI50: 100 µM
SF-295
  GI50: 100 µM
SR
  GI50: 100 µM
ACHN
  GI50: 100 µM
HOP-92
  GI50: 100 µM
EKVX
  GI50: 100 µM
SK-MEL-2
  GI50: 100 µM
HCT-15
  GI50: 100 µM
M14
  GI50: 100 µM
TK-10
  GI50: 100 µM
CAKI-1
  GI50: 100 µM
OVCAR-4
  GI50: 100 µM
SN12C
  GI50: 100 µM
UACC-257
  GI50: 100 µM
IGROV-1
  GI50: 100 µM
UACC-62
  GI50: 100 µM
NCI-H322M
  GI50: 100 µM
Malme-3M
  GI50: 100 µM
SK-MEL-5
  GI50: 100 µM
SK-MEL-28
  GI50: 100 µM
OVCAR-3
  GI50: 100 µM
NCI-H226
  GI50: 100 µM
SW-620
  GI50: 100 µM
[1]
  GI50: 100 µM
UO-31
  GI50: 100 µM
DU-145
  GI50: 100 µM
HT-29
  GI50: 100 µM
NCI-H460
  GI50: 100 µM
MDA-MB-435
  GI50: 100 µM

## CCC(NC(=O)Nc1nccs1)(C(F)(F)F)C(F)(F)F
HOP-62
  GI50: > 100 µM
MCF7
  GI50: 42.7 µM
U-251
  GI50: 40.7 µM
KM12
  GI50: 46.8 µM
PC-3
  GI50: 0.0794 µM
A498
  GI50: 46.8 µM
NCI/ADR-RES
  GI50: 29.5 µM
SF-268
  GI50: 60.3 µM
SF-539
  GI50: > 100 µM
HCT-116
  GI50: 46.8 µM
SK-OV-3
  GI50: > 100 µM
OVCAR-8
  GI50: 53.7 µM
786-0
  GI50: > 100 µM
BT-549
  GI50: 40.7 µM
MOLT-4
  GI50: 30.9 µM
COLO 205
  GI50: 74.1 µM
T47D
  GI50: 38.9 µM
SF-295
  GI50: 52.5 µM
SR
  GI50: 30.2 µM
ACHN
  GI50: 61.7 µM
HOP-92
  GI50: 60.3 µM
EKVX
  GI50: 35.5 µM
SK-MEL-2
  GI50: 20 µM
HCT-15
  GI50: 53.7 µM
M14
  GI50: 38 µM
TK-10
  GI50: 31.6 µM
CAKI-1
  GI50: 83.2 µM
OVCAR-4
  GI50: 83.2 µM
SN12C
  GI50: 55 µM
UACC-257
  GI50: 32.4 µM
IGROV-1
  GI50: > 100 µM
UACC-62
  GI50: 40.7 µM
NCI-H322M
  GI50: > 100 µM
Malme-3M
  GI50: 58.9 µM
SK-MEL-5
  GI50: 33.9 µM
SK-MEL-28
  GI50: 72.4 µM
OVCAR-3
  GI50: 61.7 µM
NCI-H226
  GI50: 70.8 µM
SW-620
  GI50: 83.2 µM
[1]
  GI50: 52.5 µM
UO-31
  GI50: 95.5 µM
DU-145
  GI50: 69.2 µM
HT-29
  GI50: 41.7 µM
NCI-H460
  GI50: 38.9 µM
MDA-MB-435
  GI50: 61.7 µM

## CCC(NC(=O)Nc1nc2ccccc2s1)(C(F)(F)F)C(F)(F)F
HOP-62
  GI50: 17.8 µM
MCF7
  GI50: 15.8 µM
U-251
  GI50: 17.4 µM
KM12
  GI50: 20.4 µM
PC-3
  GI50: 18.2 µM
A498
  GI50: 13.5 µM
NCI/ADR-RES
  GI50: 19.5 µM
SF-268
  GI50: 17 µM
SF-539
  GI50: 18.2 µM
HCT-116
  GI50: 18.2 µM
SK-OV-3
  GI50: 17.8 µM
OVCAR-8
  GI50: 18.2 µM
786-0
  GI50: 20 µM
BT-549
  GI50: 18.2 µM
MOLT-4
  GI50: 29.5 µM
COLO 205
  GI50: 16.2 µM
T47D
  GI50: 15.5 µM
SF-295
  GI50: 17 µM
SR
  GI50: 17 µM
ACHN
  GI50: 18.2 µM
HOP-92
  GI50: 19.1 µM
EKVX
  GI50: 17 µM
SK-MEL-2
  GI50: 15.8 µM
HCT-15
  GI50: 17.8 µM
M14
  GI50: 18.6 µM
TK-10
  GI50: 21.9 µM
CAKI-1
  GI50: 19.1 µM
OVCAR-4
  GI50: 18.6 µM
SN12C
  GI50: 16.2 µM
UACC-257
  GI50: 20 µM
IGROV-1
  GI50: 17 µM
UACC-62
  GI50: 15.5 µM
NCI-H322M
  GI50: 25.7 µM
Malme-3M
  GI50: 15.5 µM
SK-MEL-5
  GI50: 17.8 µM
SK-MEL-28
  GI50: 17.8 µM
OVCAR-3
  GI50: 16.6 µM
NCI-H226
  GI50: 15.8 µM
SW-620
  GI50: 20.9 µM
[1]
  GI50: 21.4 µM
UO-31
  GI50: 4.68 µM
DU-145
  GI50: 18.6 µM
HT-29
  GI50: 19.5 µM
NCI-H460
  GI50: 21.4 µM
MDA-MB-435
  GI50: 20 µM
